Calls of active or inactive are those of the source.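 How the source made its calls, unless noted: active means viability at or below 10% of carrier control in both of two separate runs; inconclusive means viability at or below 10% in only one of the two runs; inactive means the rest.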
Experiments:
[1] = reducers of endogenous Her2 protein level, primary screen, SKBR3 breast tumor cells, AlphaScreen, ATP viability (AID 461;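 active means Her2 level under about 52% in both replicate screens, with viability over 70% of control, limit read from the data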;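 on Her2 level: lower value means less Her2 protein in the cells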;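 on viability: percent of carrier control wells set as 100% viability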); settings: 18-24 h, measured here: SKBR3 viability, ATP luminescence, at 10 µM
[2] = molecular target: Receptor tyrosine-protein kinase erbB-2 (Homo sapiens) (UniProt P04626); assay: as above; settings: 18-24 h, at 10 µM, stronger effect = lower value
[3] = SK-BR-3 cell growth inhibitors, pilot screen, 24 h, human (AID 572); settings: SK-BR-3 viability, CellTiter-Glo luminescence, at 10 µM, stronger effect = lower value;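 further: compound exposure lasted between 18 and 24 h rather than exactly 24 h; 100% = carrier-treated control wells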
[4] = HUVEC growth inhibition – cell-based, human, primary screen (AID 575;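 active means viability at or below 30% in both replicate assays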;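 further: 100% = median of untreated cell wells with 0.1% DMSO on each plate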); settings: HUVEC proliferation, CellTiter-Glo luminescence, 72 h; at 10 µM; stronger effect = lower value
Procedure, shortened: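 Test system – primary HUVEC, no more than 12 passages · Dosing – one dose, 10 µM final, 0.1% DMSO · Times – 72 h treatment at 37 °C · Measured by – ATP-based CellTiter-Glo luminescent read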

[5] = growth inhibitors of H69AR lung tumor, primary screen, human, duplicate replicates (AID 580;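 active means viability at or under a set limit in both replicates, limit being median viability minus 3 SD, cut at about 48% in these data, passing the limit was not always enough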;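 further: 100% = mean luminescence of untreated wells and 0% = no signal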); settings: H69AR lung tumor cells viability, ATP luminescence, 72 h; at 10 µM; stronger effect = lower value
[6] = reversal of MRP1-mediated doxorubicin resistance, pilot screen, H69AR cells, doxorubicin co-treatment (AID 601;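 active means viability loss from added drug above about 55%, and viability with drug at most 40%, in both replicates, limit read from the data, passing the limit was not always enough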); settings: CellTiter-Glo, 72 h, at 10 µM; for differential viability (reversal): stronger effect = higher value
[7] = 384-well plate pilot, post-Golgi transport modulator project, inhibition of yeast transport mutant growth (AID 636; in the data active means inhibition above about 31%); settings: absorbance 615 nm, about 18 h, stronger effect = higher value
[8] = growth suppression of yeast trafficking mutant, preliminary HTS, modulators of trafficking downstream of Golgi apparatus project, 1536-format plate, OD 615 nm (AID 637; in the data active means inhibition above about 30%); settings: yeast transport mutant growth, absorbance 615 nm, 18 h; stronger effect = higher value
[9] = H69AR cells + 2 uM doxorubicin, measured here: viability with 2 uM doxorubicin, stronger effect = lower value
[10] = H69AR cells, compound alone cytotoxicity

Chain of Receptor tyrosine-protein kinase erbB-2 (Homo sapiens) (P04626 whole entry, looked up): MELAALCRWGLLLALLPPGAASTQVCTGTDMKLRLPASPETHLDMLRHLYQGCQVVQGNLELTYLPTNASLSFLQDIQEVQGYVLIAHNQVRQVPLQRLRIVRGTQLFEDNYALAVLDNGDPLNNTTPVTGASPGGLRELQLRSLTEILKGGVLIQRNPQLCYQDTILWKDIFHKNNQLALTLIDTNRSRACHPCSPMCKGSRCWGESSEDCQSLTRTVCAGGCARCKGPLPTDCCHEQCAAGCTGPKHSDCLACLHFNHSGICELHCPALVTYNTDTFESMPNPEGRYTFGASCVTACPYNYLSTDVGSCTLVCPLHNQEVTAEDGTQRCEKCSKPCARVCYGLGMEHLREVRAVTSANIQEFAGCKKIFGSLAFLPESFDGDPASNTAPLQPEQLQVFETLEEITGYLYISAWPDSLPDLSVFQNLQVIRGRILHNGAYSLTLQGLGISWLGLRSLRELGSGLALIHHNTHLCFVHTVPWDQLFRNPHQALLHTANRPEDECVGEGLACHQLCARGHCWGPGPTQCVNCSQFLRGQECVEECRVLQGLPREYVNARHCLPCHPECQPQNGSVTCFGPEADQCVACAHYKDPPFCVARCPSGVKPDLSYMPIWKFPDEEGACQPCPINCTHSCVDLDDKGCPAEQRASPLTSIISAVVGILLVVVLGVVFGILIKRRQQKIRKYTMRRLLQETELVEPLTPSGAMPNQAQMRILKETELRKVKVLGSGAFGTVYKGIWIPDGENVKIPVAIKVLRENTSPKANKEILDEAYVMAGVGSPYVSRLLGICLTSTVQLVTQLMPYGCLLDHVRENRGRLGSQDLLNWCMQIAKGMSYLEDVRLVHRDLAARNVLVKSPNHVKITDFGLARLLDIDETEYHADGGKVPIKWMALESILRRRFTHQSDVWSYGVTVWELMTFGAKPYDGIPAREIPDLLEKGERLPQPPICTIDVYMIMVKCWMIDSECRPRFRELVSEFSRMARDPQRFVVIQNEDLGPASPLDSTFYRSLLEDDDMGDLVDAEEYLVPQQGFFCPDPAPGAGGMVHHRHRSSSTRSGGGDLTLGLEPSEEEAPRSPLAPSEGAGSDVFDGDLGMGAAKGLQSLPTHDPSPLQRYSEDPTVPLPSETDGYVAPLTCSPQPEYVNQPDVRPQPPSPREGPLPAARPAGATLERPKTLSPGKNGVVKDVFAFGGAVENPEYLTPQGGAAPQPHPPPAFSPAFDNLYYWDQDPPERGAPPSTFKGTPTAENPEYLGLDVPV

| Structure (SMILES) | viability [1] | Her2 level [2] | viability [3] | viability [4] | viability [5] | differential viability (reversal) ([6]; H69AR cells + 2 uM doxorubicin) | viability [6, 9] | viability [6, 10] | inhibition [7] | inhibition [8] |
| --- | --- | --- | --- | --- | --- | --- | --- | --- | --- | --- |
| CCOC(=O)Nc1sc(=S)n(C)c1C | 92.5% | 96% (inactive) | 92.5% (inactive) | 104% (inactive) | 98% (inactive) | 3.1% (inactive) | 94.9% | 98% | -3.95% (inactive) | 0.16% (inactive) |
| O=C(O)Cn1cc2c(n1)CCCC2 | 96% | 98% (inactive) | 96% (inactive) | 93.9% (inactive) | 98% (inactive) | 3.98% (inactive) | 94% | 98% | -2% (inactive) | 5.41% (inactive) |
| CCNC(=O)Cn1cnc2c1c(=O)n(C)c(=O)n2C | 108% | 108% (inactive) | 108% (inactive) | 112% (inactive) | 96.2% (inactive) | -1.97% (inactive) | 98.2% | 96.2% | -4.74% (inactive) | 5.25% (inactive) |
| COc1ccccc1-n1c(-c2cccnc2)n[nH]c1=S | 88% | 109% (inactive) | 88% (inactive) | 110% (inactive) | 109% (inactive) | 6.74% (inactive) | 102% | 109% | -0.4% (inactive) | -2.95% (inactive) |
| O=C(CSc1nnc2scc(-c3ccccc3)n12)N1CCN(Cc2ccccc2)CC1 | 89% | 97.5% (inactive) | 89% (inactive) | 103% (inactive) | 78.5% (inactive) | 8.52% (inactive) | 70% | 78.5% | -5.66% (inactive) | -0.32% (inactive) |
| CC1(C)CC(=O)C(C=NCCc2ccc(S(N)(=O)=O)cc2)=C(O)C1 | 116% | 95% (inactive) | 116% (inactive) | 98.7% (inactive) | 88% (inactive) | -2.06% (inactive) | 90% | 88% | -6.13% (inactive) | -2.3% (inactive) |
| COc1ccc2oc(=O)c(C(=O)N3CCN(c4ccccc4F)CC3)cc2c1 | 97.5% | 95.5% (inactive) | 97.5% (inactive) | 108% (inactive) | 88.1% (inactive) | -9.48% (inactive) | 97.6% | 88.1% | -6.4% (inactive) | -3.65% (inactive) |
| COc1ccc(S(=O)(=O)N2CCSC2c2ccccc2)cc1 (stereo not given) | 82% | 90.5% (inactive) | 82% (inactive) | 79.9% (inactive) | 76.9% (inactive) | -13.8% (inactive) | 90.7% | 76.9% | -2.7% (inactive) | -2.95% (inactive) |
| Cc1c(C(=O)OC2CCCCC2)[nH]c2c1C(=O)CC(C)(C)C2 | 82.5% | 116% (inactive) | 82.5% (inactive) | 48.8% (inactive) | 78.8% (inactive) | -3.71% (inactive) | 82.5% | 78.8% | -3.55% (inactive) | -17.5% (inactive) |
| O=C(CN(c1ccc(F)cc1)S(=O)(=O)c1ccc2c(c1)OCCO2)Nc1ccc2c(c1)OCO2 | 83% | 89.5% (inactive) | 83% (inactive) | 91.3% (inactive) | 99.8% (inactive) | 4.63% (inactive) | 95.2% | 99.8% | 0.8% (inactive) | 4.03% (inactive) |
| CC(C)(C)c1ccccc1NC(=O)c1cccnc1 | 91.5% | 93.5% (inactive) | 91.5% (inactive) | 88.7% (inactive) | 96.6% (inactive) | 7.78% (inactive) | 88.8% | 96.6% | -4.67% (inactive) | 0.32% (inactive) |
| Cc1cc2c(=O)n(CC(=O)N3CCN(c4ccccc4)CC3)cnc2s1 | 92% | 78% (inactive) | 92% (inactive) | 100% (inactive) | 96.5% (inactive) | 8.25% (inactive) | 88.2% | 96.5% | -2.11% (inactive) | 0.18% (inactive) |
| CC(C)Oc1ccc(N2CC(C(=O)Nc3ccccc3F)CC2=O)cc1 (stereo not given) | 101% | 122% (inactive) | 101% (inactive) | 92.6% (inactive) | 97.6% (inactive) | 8.51% (inactive) | 89.1% | 97.6% | -1.17% (inactive) | -10.3% (inactive) |
| CN(c1ccccc1)S(=O)(=O)c1ccc(C(=O)OCC(=O)N2CCOCC2)cc1 | 106% | 85.5% (inactive) | 106% (inactive) | 106% (inactive) | 111% (inactive) | 21.5% (inactive) | 89.4% | 111% | -5.41% (inactive) | 3.17% (inactive) |

Source: PubChem BioAssay
